Assay results from ChEMBL document CHEMBL1158349, “Synthesis and antimicrobial evaluation of 1-(benzofuran-2-yl)-4-nitro-3-arylbutan-1-ones and 3-(benzofuran-2-yl)-4,5-dihydro-5-aryl-1-[4-(aryl)-1,3-thiazol-2-yl]-1H-pyrazoles” (2009).

Columns and labels:
Format in all cases: functional
Settings in all cases: read-out: DIZ
[1] = system: Staphylococcus aureus; experiment: Antibacterial activity against Staphylococcus aureus at 100 ug after 24 hrs by agar disc-diffusion method
Summary of the method: (§1)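 Agar disc-diffusion on nutrient agar. Sterile 6 mm filter-paper discs moistened with the test compound in DMSO were placed on plates seeded separately with each bacterium. Amoxicillin was the reference drug. Plates were incubated at 37 °C, and the growth-inhibition zone diameter was measured after 24 h.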

[2] = system: Bacillus subtilis; experiment: Antibacterial activity against Bacillus subtilis at 100 ug after 24 hrs by agar disc-diffusion method; summary of the method: as §1
[3] = system: Escherichia coli; experiment: Antibacterial activity against Escherichia coli at 100 ug after 24 hrs by agar disc-diffusion method; summary of the method: as §1
[4] = system: Candida albicans; experiment: Antifungal activity against Candida albicans at 100 ug after 48 hrs by agar disc-diffusion method
Summary of the method: (§2)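 Disc diffusion on nutrient agar. Plates were inoculated separately with each fungus, then 6 mm paper discs wetted with the compound solution in DMSO were applied. Fluconazole was the reference drug. Plates were incubated at 37 °C, and inhibition-zone diameters were read after 48 h.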

[5] = system: Aspergillus niger; experiment: Antifungal activity against Aspergillus niger at 100 ug after 48 hrs by agar disc-diffusion method; summary of the method: as §2

| Structure (SMILES) | zone of inhibition at 100 µg/disc [1] [mm] | zone of inhibition at 100 µg/disc [2] [mm] | zone of inhibition at 100 µg/disc [3] [mm] | zone of inhibition at 100 µg/disc [4] [mm] | zone of inhibition at 100 µg/disc [5] [mm] |
| --- | --- | --- | --- | --- | --- |
| NC(=S)N1N=C(c2cc3ccccc3o2)CC1c1ccccc1 (stereo not given) | 0 | 0 | 0 | 5 | 0 |
| CC1(C)S[C@@H]2[C@H](NC(=O)[C@H](N)c3ccc(O)cc3)C(=O)N2[C@H]1C(=O)O [AMOXICILLIN] | 20 | 20 | 20 | – | – |
| O=C(CC(C[N+](=O)[O-])c1ccc(Cl)cc1)c1cc2ccccc2o1 (stereo not given) | 0 | 0 | 12 | 20 | 15 |
| OC(Cn1cncn1)(Cn1cncn1)c1ccc(F)cc1F [FLUCONAZOLE] | – | – | – | 20 | 20 |
| NC(=S)N1N=C(c2cc3ccccc3o2)CC1c1ccc(Cl)cc1 (stereo not given) | 0 | 12 | 15 | 0 | 15 |
| c1ccc(-c2csc(N3N=C(c4cc5ccccc5o4)CC3c3ccccc3)n2)cc1 (stereo not given) | 17 | 0 | 25 | 0 | 0 |
| Brc1ccc(-c2csc(N3N=C(c4cc5ccccc5o4)CC3c3ccccc3)n2)cc1 (stereo not given) | 0 | 0 | 0 | 0 | 0 |
| COc1ccc(C(CC(=O)c2cc3ccccc3o2)C[N+](=O)[O-])cc1 (stereo not given) | 0 | 0 | 12 | 25 | 0 |
| Clc1ccc(C2CC(c3cc4ccccc4o3)=NN2c2nc(-c3ccccc3)cs2)cc1 (stereo not given) | 0 | 0 | 12 | 25 | 15 |
| O=C(CC(C[N+](=O)[O-])c1ccccc1)c1cc2ccccc2o1 (stereo not given) | 0 | 0 | 12 | 30 | 0 |
| Clc1ccc(C2CC(c3cc4ccccc4o3)=NN2c2nc(-c3ccc(Br)cc3)cs2)cc1 (stereo not given) | 0 | 0 | 0 | 25 | 0 |
